From ChEMBL document CHEMBL3232922, “Discovery and SAR of 6-alkyl-2,4-diaminopyrimidines as histamine H₄ receptor antagonists” (J Med Chem, 2014)

Legend:
[1] = Clearance in Balb/c mouse at 2 mg/kg, iv; format: ADME, organism-based; set-up: dose 2 mg/kg, route intravenous; conditions: in vivo
[2] = Oral bioavailability in beagle dog at 10 mg/kg; format: ADME, organism-based, Canis lupus familiaris; conditions: in vivo
[3] = Binding affinity to monkey histamine H4 receptor; set-up: species or system Macaca mulatta
[4] = Initial plasma concentration in Sprague-Dawley rat at 2 mg/kg, iv; format: ADME, organism-based; set-up: dose 2 mg/kg, route intravenous
[5] = Tmax in Sprague-Dawley rat at 200 mg/kg, po; format: ADME, organism-based; set-up: dose 200 mg/kg, route oral; conditions: in vivo
Cytochrome P450 1A2 = target: T1, Cytochrome P450 1A2 (Homo sapiens, UniProt P05177); assay: Inhibition of CYP1A2 (unknown origin) at 50 to 100 uM; format: ADME
T1 sequence (P05177 whole entry): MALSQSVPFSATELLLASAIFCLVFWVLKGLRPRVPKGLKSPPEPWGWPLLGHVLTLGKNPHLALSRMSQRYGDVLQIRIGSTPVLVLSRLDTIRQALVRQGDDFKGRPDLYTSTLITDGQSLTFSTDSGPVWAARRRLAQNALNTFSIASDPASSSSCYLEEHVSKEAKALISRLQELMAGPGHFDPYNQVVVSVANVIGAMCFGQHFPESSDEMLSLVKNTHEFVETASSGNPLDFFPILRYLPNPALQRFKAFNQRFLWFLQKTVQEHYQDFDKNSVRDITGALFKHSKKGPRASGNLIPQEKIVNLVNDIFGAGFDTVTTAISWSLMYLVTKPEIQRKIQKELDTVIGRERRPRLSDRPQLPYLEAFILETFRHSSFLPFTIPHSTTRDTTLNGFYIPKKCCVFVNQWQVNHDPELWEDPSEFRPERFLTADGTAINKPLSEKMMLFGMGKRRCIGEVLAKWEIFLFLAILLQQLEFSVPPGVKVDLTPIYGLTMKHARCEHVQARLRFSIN

[6] = Fraction unbound in mouse plasma; format: ADME, cell-free
[7] = Half life in rat microsomes; format: ADME, Microsome
[8] = Tmax in beagle dog at 10 mg/kg, po; format: ADME, organism-based, Canis lupus familiaris; set-up: dose 10 mg/kg, route oral; conditions: in vivo
[9] = AUC in beagle dog at 2 mg/kg, iv; format: ADME, organism-based, Canis lupus familiaris, Plasma; set-up: dose 2 mg/kg, route intravenous; conditions: beagle, plasma
[10] = Oral bioavailability in Sprague-Dawley rat at 500 mg/kg; format: ADME, organism-based; conditions: in vivo
[11] = Tmax in mouse brain at 5 mg/kg, po administered as single dose by LC-MS/MS analysis; format: ADME, organism-based; set-up: dose 5 mg/kg, route oral
In short: (§1)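 Mice received one oral dose of 5 mg/kg. Brain, liver and kidneys were surgically removed from three mice per time point for up to 96 h after dosing. Tissue drug levels were measured by LC–MS/MS with a lower limit of quantitation of 1 ng/g. Tmax and t1/2 are reported as means.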

Histamine H4 receptor [12] = target: T2, Histamine H4 receptor (Mus musculus, UniProt Q91ZY2); assay: Antagonist activity at mouse histamine H4 receptor expressed in SK-N-MC cells assessed as reduction of histamine-induced inhibition of cAMP-mediated beta-galactosidase reporter gene activity treated 10 mins prior to histamine challenge by microplate reader analysis; format: functional, cell-based; conditions: read-out: pA2 (converted)
T2 sequence (Q91ZY2 whole entry): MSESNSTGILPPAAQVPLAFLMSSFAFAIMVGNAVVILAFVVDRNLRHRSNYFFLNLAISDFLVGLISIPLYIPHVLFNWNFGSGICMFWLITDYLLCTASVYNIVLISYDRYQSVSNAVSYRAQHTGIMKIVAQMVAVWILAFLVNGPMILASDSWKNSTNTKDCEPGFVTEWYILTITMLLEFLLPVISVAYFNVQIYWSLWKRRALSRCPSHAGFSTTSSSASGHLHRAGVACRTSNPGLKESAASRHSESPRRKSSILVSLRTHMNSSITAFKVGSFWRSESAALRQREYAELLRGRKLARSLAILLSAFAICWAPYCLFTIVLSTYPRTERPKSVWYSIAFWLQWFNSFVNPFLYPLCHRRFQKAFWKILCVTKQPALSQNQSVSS

Histamine H4 receptor [13] = target: T3, Histamine H4 receptor (Cavia porcellus, UniProt Q91ZY3); assay: Binding affinity to guinea pig histamine H4 receptor
T3 sequence (Q91ZY3 whole entry): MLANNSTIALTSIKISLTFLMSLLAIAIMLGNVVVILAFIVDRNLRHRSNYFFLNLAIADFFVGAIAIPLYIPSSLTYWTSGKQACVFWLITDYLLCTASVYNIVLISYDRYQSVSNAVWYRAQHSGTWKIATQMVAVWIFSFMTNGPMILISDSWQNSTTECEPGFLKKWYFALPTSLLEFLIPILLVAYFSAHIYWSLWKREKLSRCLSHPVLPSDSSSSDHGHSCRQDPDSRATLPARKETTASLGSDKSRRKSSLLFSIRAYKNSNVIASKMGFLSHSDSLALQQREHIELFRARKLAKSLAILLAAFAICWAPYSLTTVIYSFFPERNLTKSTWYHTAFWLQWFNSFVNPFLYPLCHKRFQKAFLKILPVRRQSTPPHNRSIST

[14] = Tmax in mouse kidney at 5 mg/kg, po administered as single dose by LC-MS/MS analysis; format: ADME, organism-based; set-up: dose 5 mg/kg, route oral; in short: as §1
[15] = Half life in Sprague-Dawley rat at 200 mg/kg, po; format: ADME, organism-based; set-up: dose 200 mg/kg, route oral; conditions: in vivo
[16] = Permeability from basolateral to apical side in human Caco cells; format: ADME, cell-based; conditions: Caco-2, read-out: permeability
[17] = Half life in rat at 2 mg/kg, iv; format: ADME, organism-based; set-up: dose 2 mg/kg, route intravenous; conditions: in vivo
[18] = Volume of distribution at steady state in Sprague-Dawley rat at 2 mg/kg, iv; format: ADME, organism-based; set-up: dose 2 mg/kg, route intravenous; conditions: Sprague-Dawley, in vivo, read-out: Vdss
[19] = Cmax in rat at 10 mg/kg, po; format: ADME, organism-based; set-up: dose 10 mg/kg, route oral; conditions: in vivo
[20] = AUC in Sprague-Dawley rat at 10 mg/kg, po; format: ADME, organism-based; set-up: dose 10 mg/kg, route oral; conditions: plasma
[21] = Tmax in Sprague-Dawley rat at 10 mg/kg, po; format: ADME, organism-based; set-up: dose 10 mg/kg, route oral; conditions: in vivo
Cytochrome P450 2C9 = Cytochrome P450 2C9 (Homo sapiens, UniProt P11712); assay: Inhibition of CYP2C9 (unknown origin) at 50 to 100 uM; format: ADME
Chain of Cytochrome P450 2C9 (P11712 whole entry): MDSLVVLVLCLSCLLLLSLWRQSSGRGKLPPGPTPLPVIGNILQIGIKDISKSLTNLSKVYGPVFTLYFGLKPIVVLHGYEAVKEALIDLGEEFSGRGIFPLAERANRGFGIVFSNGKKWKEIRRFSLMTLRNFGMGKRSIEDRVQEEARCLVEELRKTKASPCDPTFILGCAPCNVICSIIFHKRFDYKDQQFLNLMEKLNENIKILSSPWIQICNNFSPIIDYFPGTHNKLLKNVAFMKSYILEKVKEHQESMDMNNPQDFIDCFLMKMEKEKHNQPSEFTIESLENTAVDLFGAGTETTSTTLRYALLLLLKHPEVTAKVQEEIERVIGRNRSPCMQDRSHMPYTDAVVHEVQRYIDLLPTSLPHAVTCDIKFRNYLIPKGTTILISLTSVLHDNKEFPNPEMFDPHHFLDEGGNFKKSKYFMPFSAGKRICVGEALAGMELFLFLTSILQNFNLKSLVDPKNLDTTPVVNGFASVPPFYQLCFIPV

Salmonella typhimurium = assay: Genotoxicity in Salmonella typhimurium by Ames test; format: toxicity, organism-based; conditions: salmonella enterica subsp. enterica serovar typhimurium
[22] = Oral bioavailability in Sprague-Dawley rat at 10 mg/kg; format: ADME, organism-based; conditions: in vivo
[23] = AUC in Sprague-Dawley rat at 2 mg/kg, iv; format: ADME, organism-based; set-up: dose 2 mg/kg, route intravenous; conditions: plasma
[24] = AUC in Balb/c mouse at 2 mg/kg, iv; format: ADME, organism-based; set-up: dose 2 mg/kg, route intravenous; conditions: plasma
[25] = AUC in beagle dog at 10 mg/kg, po; format: ADME, organism-based, Canis lupus familiaris; set-up: dose 10 mg/kg, route oral; conditions: plasma
[26] = Oral bioavailability in Balb/c mouse at 20 mg/kg; format: ADME, organism-based; conditions: in vivo
[27] = Tmax in mouse liver at 5 mg/kg, po administered as single dose by LC-MS/MS analysis; format: ADME, organism-based; set-up: dose 5 mg/kg, route oral; in short: as §1
[28] = Oral bioavailability in Sprague-Dawley rat at 200 mg/kg; format: ADME, organism-based; conditions: in vivo
[29] = Cmax in Sprague-Dawley rat at 10 mg/kg, po; format: ADME, organism-based; set-up: dose 10 mg/kg, route oral; conditions: in vivo
[30] = Half life in human microsomes; format: ADME, Microsome
[31] = Clearance in beagle dog at 2 mg/kg, iv; format: ADME, organism-based, Canis lupus familiaris; set-up: dose 2 mg/kg, route intravenous; conditions: beagle, in vivo
[32] = target: Voltage-gated inwardly rectifying potassium channel KCNH2 (Homo sapiens, UniProt Q12809); assay: Inhibition of human ERG channel transfected in HEK293 cells assessed as reduction in delayed rectifier current by patch clamp assay; format: cell-based
Chain of Voltage-gated inwardly rectifying potassium channel KCNH2 (Q12809 whole entry): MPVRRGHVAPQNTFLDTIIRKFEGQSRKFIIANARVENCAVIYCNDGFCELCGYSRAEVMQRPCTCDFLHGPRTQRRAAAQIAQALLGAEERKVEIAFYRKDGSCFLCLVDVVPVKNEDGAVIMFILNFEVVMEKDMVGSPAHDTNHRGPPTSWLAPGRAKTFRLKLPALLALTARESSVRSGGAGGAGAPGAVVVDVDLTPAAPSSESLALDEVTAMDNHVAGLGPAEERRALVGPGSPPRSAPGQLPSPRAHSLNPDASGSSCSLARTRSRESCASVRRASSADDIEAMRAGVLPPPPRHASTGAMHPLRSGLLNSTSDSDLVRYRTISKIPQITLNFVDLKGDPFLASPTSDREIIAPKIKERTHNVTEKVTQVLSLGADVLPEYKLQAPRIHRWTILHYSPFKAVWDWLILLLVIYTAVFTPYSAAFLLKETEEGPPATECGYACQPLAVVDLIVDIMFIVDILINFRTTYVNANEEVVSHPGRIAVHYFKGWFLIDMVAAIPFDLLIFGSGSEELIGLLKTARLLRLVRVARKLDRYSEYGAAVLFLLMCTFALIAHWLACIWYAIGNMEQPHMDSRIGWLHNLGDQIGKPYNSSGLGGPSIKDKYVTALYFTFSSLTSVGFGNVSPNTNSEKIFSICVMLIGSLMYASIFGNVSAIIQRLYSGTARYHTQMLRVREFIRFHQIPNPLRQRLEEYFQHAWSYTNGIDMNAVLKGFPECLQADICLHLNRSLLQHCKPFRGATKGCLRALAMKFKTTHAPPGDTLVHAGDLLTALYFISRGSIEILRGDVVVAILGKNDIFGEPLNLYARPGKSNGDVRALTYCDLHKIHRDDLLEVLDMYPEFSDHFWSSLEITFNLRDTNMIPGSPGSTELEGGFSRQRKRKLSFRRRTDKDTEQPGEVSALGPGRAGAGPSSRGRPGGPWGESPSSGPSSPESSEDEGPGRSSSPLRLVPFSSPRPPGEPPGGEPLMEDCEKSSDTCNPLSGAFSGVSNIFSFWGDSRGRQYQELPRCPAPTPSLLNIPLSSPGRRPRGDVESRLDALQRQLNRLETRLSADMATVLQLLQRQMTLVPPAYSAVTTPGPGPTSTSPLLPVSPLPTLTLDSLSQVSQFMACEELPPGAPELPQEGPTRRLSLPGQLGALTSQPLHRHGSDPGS
In short: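 The delayed rectifier current (IKr) was recorded in hERG-transfected HEK293 cells with the compound at 3 μM.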

[33] = Toxicity in rabbit purkinje fibers; format: tissue-based, Oryctolagus cuniculus, Purkinje fiber; conditions: ex_vivo

In the case of `CC(C)c1cc(N2CC[C@@H](N)C2)nc(N)n1` [JNJ-39758979], the clearance [1] is reported as 40 mL/min/kg, the bioavailability [2] is reported as 95% and the Ki [3] is reported as 25 nM. For the same molecule, the C0 [4] was 1100 nM, the Tmax [5] was 8 h and the “inhibition (INH)” value (Cytochrome P450 1A2) was “Not Active”. For the same molecule, the fraction unbound [6] was 0.76, the half-life [7] was 1.02 h and the Tmax [8] was 0.8 h. It also gave an AUC [9] of 6.7 µM·h, a bioavailability [10] of 53% and a Tmax [11] of 6 h. The Kb (Histamine H4 receptor [12]) was 5.01 nM, the Ki (Histamine H4 receptor [13]) was 306 nM and the Tmax [14] was 2 h. It also gave a half-life [15] of 6.16 h, a Papp B→A [16] of 22 ×10⁻⁶ cm/s and a half-life [17] of 2.1 h. It also gave a Vd [18] of 19.9 L/kg, a Cmax [19] of 300 nM and an AUC [20] of 2.43 µM·h. The Tmax [21] was 2 h, the “inhibition (INH)” value (Cytochrome P450 2C9) was “Not Active” and the Activity (Salmonella typhimurium) was “Non-toxic”. It also gave a bioavailability [22] of 35%, an AUC [23] of 1.4 µM·h and an AUC [24] of 3.27 µM·h. The AUC [25] was 31.6 µM·h, the bioavailability [26] was 75% and the Tmax [27] was 2 h. It also gave a bioavailability [28] of 51%, a Cmax [29] of 260 nM and a half-life [30] greater than 3 h. For the same molecule, the clearance [31] was 23.3 mL/min/kg, the INH [32] was greater than 10 µM and the Activity [33] was “Non-toxic”.
